Bioassay records as filed in PubChem BioAssay.
ZTA DNA inh = counter-screen for EBNA-1 inhibitors: inhibitors of Epstein-Barr virus ZTA; inhibition, % at 11 µM; P03206; 320,000 compounds, 0.15% hits; ZTA-DNA binding, fluorescence polarization; AID 2234; in the data active = inhibition above about 33%
Target sequence (P03206 whole entry, looked up): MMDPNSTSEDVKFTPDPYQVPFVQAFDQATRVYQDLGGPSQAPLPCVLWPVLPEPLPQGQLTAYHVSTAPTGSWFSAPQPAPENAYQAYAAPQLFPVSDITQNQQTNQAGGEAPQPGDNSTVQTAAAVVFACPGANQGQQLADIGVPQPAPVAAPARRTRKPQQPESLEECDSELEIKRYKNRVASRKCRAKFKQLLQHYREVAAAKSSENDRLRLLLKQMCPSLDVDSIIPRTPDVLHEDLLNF
core dimer inh = inhibitors of HCV core protein dimerization, primary screen, biochemical, TR-FRET, high-throughput | TR-FRET GST/Flag-core106 dimerization, 1536-well | inhibition, % at 5 µM | 300,000 compounds, 0.33% hits | AID 1899, 2009;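 active = inhibition above the mean of all tested compounds plus 3 SD, set per screening campaign, cut at about 45% in these data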
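Material: GST/Flag-tagged HCV core106 proteins. Incubation: 4 h, 22.5 °C incubation. Read-out basis: inhibition (%) from 671 over 617 nm ratio. Measured by: TR-FRET, excitation 340 nm, emission 617 and 671 nm.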
PP1 counter = PP1-alpha phosphatase inhibitors, primary screen, counter-screen for PP5 inhibitor project, biochemical, fluorescence, OMFP substrate, single point. inhibition, % at 6.7 µM. purified PP1alpha. 320,000 compounds, 0.9% hits. AID 2235, 2010;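 active = inhibition above the mean inhibition of all tested compounds plus 3 SD, computed separately for each screening campaign, cut at about 15% in these data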
Target sequence (P62136 whole entry, looked up): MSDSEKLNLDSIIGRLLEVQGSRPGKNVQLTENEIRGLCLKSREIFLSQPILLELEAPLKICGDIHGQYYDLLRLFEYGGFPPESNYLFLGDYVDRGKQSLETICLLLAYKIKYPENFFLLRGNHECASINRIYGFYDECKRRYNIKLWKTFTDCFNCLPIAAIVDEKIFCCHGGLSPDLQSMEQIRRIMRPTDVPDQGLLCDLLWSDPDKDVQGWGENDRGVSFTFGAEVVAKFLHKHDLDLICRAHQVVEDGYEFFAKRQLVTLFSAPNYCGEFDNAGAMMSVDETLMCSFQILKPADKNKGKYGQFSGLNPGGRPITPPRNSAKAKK
NS3 helicase inh = inhibitors of HCV NS3 helicase, primary screen, biochemical, Cy5 molecular beacon fluorescence; Hepatitis C virus NS3 helicase; NS3 helicase DNA unwinding; inhibition, % at 10.9 µM; 290,000 compounds, 0.56% hits;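 active = inhibition above the mean of all tested compounds plus 3 SD, set per campaign, cut at about 35% in these data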;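 note: 0% = DMSO wells and 100% = thioflavine S control wells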
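Material: hepatitis C virus NS3 helicase domain fragment enzyme; measured by: Cy5 fluorescence, 0 and 60 min reads; control set: DMSO and thioflavine S; incubation: 60 min unwinding reaction at 25 °C after ATP addition; read-out basis: % inhibition from 60/0 min fluorescence ratio, DMSO 0%, thioflavine S 100%; repeats: singlicate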
EBNA-1 inh = EBNA-1 DNA-binding inhibitors, primary screen, biochemical, fluorescence polarization; inhibition, % at 14.8 µM; 300,000 compounds, 0.34% hits; AID 1950, 2009; in the data active = inhibition above about 28%
PP1 confirm = PP1 phosphatase inhibitors, confirmation, biochemical, fluorescence, OMFP substrate, triplicate | shares compounds with PP1 counter | purified PP1alpha | inhibition, % at 6.7 µM | 1,900 compounds, 52% hits | AID 2358, 2010;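 active = mean PP1 inhibition above a set limit taken from the earlier primary screen, cut at about 15% in these data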
PP5 inh counter = PP5 phosphatase inhibition by PP1 hits, confirmation, counter-screen for PP1 inhibitor project, biochemical, fluorescence, triplicate | shares compounds with PP1 counter | 1,900 compounds, 4% hits | inhibition, % at 6.7 µM | AID 2360, 2010 | purified PP5c, OMFP fluorescence;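 active = mean PP5 inhibition over triplicate wells above about 9.5% taken from the earlier PP1 screen, limit read from the data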
Active calls of the source: *. In the library only some 1.9% were active in any assay of this set; here they are far more common.

For Nc1nc(N)nc(Cc2ccccc2O)n1 the results were ZTA DNA inh -3 and PP1 counter -1.
Screening Cc1cc(N/N=C/c2ccc3c(c2)OCO3)nc2ccccc12 returned ZTA DNA inh -7, core dimer inh -2, PP1 counter 3, NS3 helicase inh -26 and EBNA-1 inh -7.
For COc1cccc2[nH]c3c(=O)n(CCN(C)C)cnc3c12 the results were ZTA DNA inh 4, core dimer inh 3, PP1 counter -3 and EBNA-1 inh 5.
Screening CC(Nc1cccc2ccccc12)C(=O)N/N=C/c1ccc([N+](=O)[O-])cc1 (stereo not given) returned ZTA DNA inh 5, core dimer inh -1, PP1 counter 3, NS3 helicase inh -13 and EBNA-1 inh -3.
COc1ccccc1C(CNC(=O)c1ccc(NS(=O)(=O)c2ccc3c(c2)OCCO3)cc1)N(C)C (stereo not given) was read as ZTA DNA inh -13, core dimer inh -2, PP1 counter -3 and EBNA-1 inh 8.
Screening NC(=O)CC(NC(=O)c1ccc(Br)cc1)c1ccc(NCCc2ccc(F)cc2)c([N+](=O)[O-])c1 (stereo not given) returned ZTA DNA inh 1, core dimer inh 7, PP1 counter 25*, EBNA-1 inh 0, PP1 confirm 26* and PP5 inh counter -1.
O=S(=O)(Nc1cccc(S(=O)(=O)N2CCCC2)c1)c1ccc(Cl)s1 was read as ZTA DNA inh 4 and PP1 counter -3.
Screening c1cncc(CSc2ccc(-c3ccc4c(c3)OCO4)nn2)c1 returned ZTA DNA inh 0, core dimer inh 1, PP1 counter -2, NS3 helicase inh 2 and EBNA-1 inh 1.
CCN(CC)CCN(C(=O)c1ccc2c(c1)CCCC2)c1nc2cc(OC)c(OC)cc2s1 was read as ZTA DNA inh -14, core dimer inh -23, PP1 counter 24*, NS3 helicase inh -35, EBNA-1 inh 3, PP1 confirm -3 and PP5 inh counter 2.
CC(=O)NC1C(=O)N(CCN2CCOCC2)c2ccc(Br)cc21 (stereo not given) was read as ZTA DNA inh -2, core dimer inh 1, PP1 counter 38*, NS3 helicase inh 5, EBNA-1 inh 5, PP1 confirm 38* and PP5 inh counter -2.
`CCOc1ccc(NC(=O)c2ccc(OC)cc2)cc1` gave ZTA DNA inh -3, core dimer inh -5, PP1 counter 0, NS3 helicase inh -10 and EBNA-1 inh -2.
For OCC[C@H]1C[C@@H](O)[C@H](O)[C@]2(Cc3ccccc3CO2)O1 the results were ZTA DNA inh 9, core dimer inh -15, PP1 counter -1 and EBNA-1 inh 6.
CC(OC(=O)c1ccc(NC(=O)CC#N)cc1)C(=O)Nc1ccc(Oc2ccccc2)cc1 (stereo not given) was read as ZTA DNA inh 3, core dimer inh 47*, PP1 counter 20*, NS3 helicase inh 17, EBNA-1 inh 9, PP1 confirm 8 and PP5 inh counter -6.
For CCOc1cccc(/C=C/c2ccc3cccc(O)c3n2)c1OC the results were ZTA DNA inh 0, core dimer inh 0, PP1 counter 21*, NS3 helicase inh 24, EBNA-1 inh -5, PP1 confirm 15* and PP5 inh counter -2.
For c1ccc2c(c1)nc1n2CCN1CCN1CCCC1 the results were ZTA DNA inh -4, core dimer inh 0, PP1 counter -4, NS3 helicase inh 10 and EBNA-1 inh -6.
For CCOc1ccc(NC(=O)c2ccc(NC(=S)NC3CCCCC3)cc2)cc1 the results were ZTA DNA inh 1, core dimer inh -1, PP1 counter 8, NS3 helicase inh -15 and EBNA-1 inh -5.
For Cc1ccccc1CN(C)C(=O)CNC(=O)c1ccc2ccccc2c1 the results were ZTA DNA inh -17, core dimer inh 6, PP1 counter 2, NS3 helicase inh 0 and EBNA-1 inh 1.
For COc1ccc(N(CC(=O)NCc2ccc(F)cc2)C(=O)Cn2nnc(-c3ccc(C)o3)n2)cc1OC the results were ZTA DNA inh 10, core dimer inh 7, PP1 counter -1, NS3 helicase inh -8 and EBNA-1 inh 15.
CCOc1ccc(OCCCN(C)C)cc1 was read as ZTA DNA inh 17, core dimer inh -1, PP1 counter -2, NS3 helicase inh -4 and EBNA-1 inh 2.
For COc1cc2nc(CN3CCOCC3)n(CC(=O)NCC(F)(F)F)c(=O)c2cc1OC the results were ZTA DNA inh -22, core dimer inh -4, PP1 counter -2, NS3 helicase inh -9 and EBNA-1 inh 3.
For COc1ccc2c(Cl)c(C(=O)N/N=C/c3ccc4c(c3)OCO4)sc2c1 the results were ZTA DNA inh 13, core dimer inh 9, PP1 counter 20*, NS3 helicase inh 4, EBNA-1 inh 15, PP1 confirm 48* and PP5 inh counter 2.
`CCCCCCCCCCCC1=C(O)C(=O)C=C(O)C1=O` gave ZTA DNA inh -8, core dimer inh -9, PP1 counter 46*, EBNA-1 inh 0, PP1 confirm 35* and PP5 inh counter -7.
`CCOc1cccc(=O)c2c(C)n(CC(=O)c3ccccc3)c(C)c12` gave ZTA DNA inh 6, core dimer inh 37, PP1 counter -1, NS3 helicase inh 27 and EBNA-1 inh 4.
Screening Cn1c2ccccc2c(=O)c2c(=O)n(Cc3ccco3)c(-c3ccc(Cl)cc3Cl)nc21 returned ZTA DNA inh 3, core dimer inh 29, PP1 counter 23*, NS3 helicase inh 27, EBNA-1 inh 2, PP1 confirm 8 and PP5 inh counter -1.
For Cc1cc(C(=O)CSc2nn(-c3ccccc3)c(=S)s2)c(C)n1Cc1ccco1 the results were ZTA DNA inh -14, core dimer inh 3, PP1 counter 20*, NS3 helicase inh 10, EBNA-1 inh 5, PP1 confirm 15 and PP5 inh counter -2.
